Mdm2 ligase inh: Mdm2 E3 ligase (human) inhibition. Q00987. cell-based MDM2 ubiquitination luciferase reporter, 2 h; 0 = plate control, 100 = twice control, blank-subtracted. signal enhancement, % at 5 µM. 210,000 tested, 0.11% active. AID 1230;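 active means signal enhancement of 30% or more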;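 further: luminescence tracks abundance of the self-degrading MDM2-luciferase fusion protein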
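System: stable MDM2–luciferase fusion reporter cells / Input: 2000 cells seeded into each well / Schedule: 4 h settle plus 2 h compound, 37 °C / Compound: single-point 5 µM / Buffer or medium: cells held in DMEM / Benchmarks: control and blank well means / Evaluation: percent signal gain over controls, blank-subtracted / Measured by: luciferase luminescence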
PERK inhibitor: inhibitors of human PERK kinase. inhibition, % at 5.6 µM. Q9NZJ5. CHO PERK-DD fusion, SEAP luminescence translation reporter. 220,000 tested, 0.17% active;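 active means inhibition above the mean inhibition of all tested compounds plus 3 SD, set separately per screening campaign, cut at about 2.9% in these data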;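 further: PERK kinase domain activated by AP20187 dimerizer at 100 nM; 0% = DMSO with dimerizer and 100% = rapamycin at 8.4 µM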
AHR act: activates the human aryl hydrocarbon receptor; P35869; AHR-responsive luciferase reporter cells, luminescence; activation, % at 5 µM; 320,000 tested, 2.5% active; in the data active means activation above about 47%;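 further: 0% = vehicle wells and 100% = reference agonist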
Target sequence (P35869 whole entry, looked up): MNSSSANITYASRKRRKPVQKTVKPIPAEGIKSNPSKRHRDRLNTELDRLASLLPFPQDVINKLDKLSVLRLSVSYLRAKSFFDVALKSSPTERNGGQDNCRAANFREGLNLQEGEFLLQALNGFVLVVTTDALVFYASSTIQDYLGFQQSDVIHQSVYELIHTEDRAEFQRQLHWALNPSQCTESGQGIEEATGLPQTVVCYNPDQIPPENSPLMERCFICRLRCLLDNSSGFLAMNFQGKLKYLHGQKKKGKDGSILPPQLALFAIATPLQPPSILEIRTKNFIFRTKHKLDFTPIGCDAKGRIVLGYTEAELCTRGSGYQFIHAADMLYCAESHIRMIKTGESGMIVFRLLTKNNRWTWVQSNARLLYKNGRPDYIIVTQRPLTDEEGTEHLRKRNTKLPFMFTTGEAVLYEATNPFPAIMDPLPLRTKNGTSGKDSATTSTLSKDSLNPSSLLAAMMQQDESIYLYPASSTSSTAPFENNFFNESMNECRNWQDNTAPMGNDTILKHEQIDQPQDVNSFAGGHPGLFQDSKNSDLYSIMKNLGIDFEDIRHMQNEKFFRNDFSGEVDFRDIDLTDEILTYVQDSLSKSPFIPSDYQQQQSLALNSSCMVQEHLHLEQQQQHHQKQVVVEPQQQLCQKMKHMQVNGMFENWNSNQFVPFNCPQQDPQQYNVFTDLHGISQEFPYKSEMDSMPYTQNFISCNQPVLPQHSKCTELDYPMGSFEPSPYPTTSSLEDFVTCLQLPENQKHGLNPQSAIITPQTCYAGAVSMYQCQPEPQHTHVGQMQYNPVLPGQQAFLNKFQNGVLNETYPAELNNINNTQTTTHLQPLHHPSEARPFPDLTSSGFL
STAT1 act: STAT1 signaling activation; NIH 3T3 STAT1-luciferase reporter, IFN-gamma, luminescence; 100% = IFN-gamma alone, no compound; activation (% of control), % at 5.5 µM; 200,000 tested, 2.6% active; AID 932;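 active means activation above the screen-wide mean activation plus 3 SD, cut at about 130% in these data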;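 further: raw ratio to IFN-gamma control signal so 100% means no change and 0% no light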
NF-kB neuron act: raises NF-kB expression in human neuronal cells; fold change at 12.5 µM; NF-kB reporter expression; stronger effect = higher value; 190,000 tested, 1.6% active; AID 1239; in the data active means fold change above about 3.3
APP 5'UTR act: activates APP 5'UTR luciferase reporter | activation, % at 2 µM | SH-SY5Y APP 5'UTR luciferase reporter, luminescence; zero percent = DMSO vehicle wells | 190,000 tested, 1% active | AID 1276;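 active means activation above a set limit, based on mean plus 3 SD of controls, cut at about 140% in these data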
Numbers without * were called inactive; x = no result shown. A selection: hits, their analogues and other compounds. The true share with any hit is near 4.5%.

SMILES	Mdm2 ligase inh	PERK inhibitor	AHR act	STAT1 act	NF-kB neuron act	APP 5'UTR act
O=C(CN1CCN(c2ncccn2)CC1)NCc1ccccc1	103*	-1	0	105	1.1	7
CCN(CC)CCn1c2c(c(SCC(=O)Nc3ccc(F)c(F)c3)nc1=O)CCC2	x	x	0	x	x	x
c1ccc(-c2noc(-c3ccco3)n2)nc1	-21	1	5	137*	2.1	192*
CCn1c(SCC(=O)Nc2cccc(NC(C)=O)c2)nc2c([nH]c3ccccc32)c1=O	x	x	57*	x	x	x
CCCCCCC(=O)N/N=C(\C)Cc1ccccc1	-8	0	5	99	1.2	-14
COc1ccc(/C=C/C(=O)Nc2ccccc2C(=O)O)cc1	-76	0	0	63	3	152*
O=C(Nc1ccccc1)Nc1ccc(Br)c(Cl)c1	-18	1	67*	115	1.8	45
Cn1cccc1/C=C1\SC(=S)N(NC(=O)c2ccccc2Cl)C1=O	4	0	-1	99	1.1	-10
O=C(Nc1ccccc1Oc1ccccc1)c1cc([N+](=O)[O-])ccc1Cl	-18	0	108*	96	0.64	2
CCn1c(/C=C/c2c(C)[nH]c3ccccc23)nc2ccccc2c1=O	-10	0	65*	104	0.99	0
Cn1cc(Br)c(-c2cccc(NC(=O)CC(C)(C)CC(=O)O)c2)n1	-14	0	3	x	x	x
CCOC(=O)c1nc(NCCc2ccccc2)sc1C	-3	0	12	132*	2.4	15
O=C(O)c1cc2nc3c(c(C(F)(F)F)n2n1)CCCC3	-7	1	1	109	1.2	-6
Cc1ccc2c(c1)C=CC(C)(C)S2=O (stereo unspecified)	118*	0	2	98	1.1	-9
COc1cc(OC)cc(C(=O)NC(=S)NCc2ccco2)c1	3	1	64*	98	1.1	7
CCNC(=O)CC1C(=O)N(c2ccccc2)C(=O)N1CCOC (stereo unspecified)	x	x	-1	x	x	x
COCCN(CCOC)S(=O)(=O)c1ccc(C(=O)Nc2sc3c(c2C(N)=O)CCCCC3)cc1	-16	1	9	129*	0.52	90
CN=c1scc(C)n1/N=C/c1ccc2c(c1)OCO2	-14	1	-11	120	8.6*	209*
O=C(NCc1ccccc1)c1noc2c1CCCCC2	-5	0	7	130*	1.9	66
CCCC(C)C(=O)Nc1nc(C)c(-c2csc(Nc3ccc(Cl)cc3)n2)s1 (stereo unspecified)	-4	0	79*	92	0.95	20
CC(=O)Nc1ccccc1Oc1ccccc1	-8	0	-1	98	1	20
CCCn1c(N)c(C(=O)CSc2nc3ccccc3n2CCC#N)c(=O)n(C)c1=O	-28	1	53*	106	1	33
Cc1cc(C(=O)Nc2sc3c(c2C#N)CCC(C)C3)no1 (stereo unspecified)	-1	0	3	139*	1.1	66
COc1ccc(/C=N/NC(=O)c2cc(-c3ccc4c(c3)OCO4)n[nH]2)cc1OC	-13	1	73*	115	0.47	-5
CCCCCn1cnc2sc(-c3ccccc3)cc2c1=O	-15	0	-8	149*	4.8*	4
SMILES	Mdm2 ligase inh	PERK inhibitor	AHR act	STAT1 act	NF-kB neuron act	APP 5'UTR act
CCC1CCCCN1C(=O)c1sc2ncnc(N(CC)CC)c2c1C (stereo unspecified)	-3	0	59*	90	0.82	14
CCCCn1nc(NC(=O)c2cccs2)c2cc3cc(OC)ccc3nc21	-14	-2	50*	102	0.42	3
CCC1(c2ccc(F)cc2)NC(=O)N(CC(=O)N2CCN(S(=O)(=O)c3ccc(C)cc3)CC2)C1=O (stereo unspecified)	x	x	-1	x	x	x
C(=N\Nc1nc(-c2ccccc2)cs1)/c1cccnc1	7	0	44	144*	2.3	48
CCOC(=O)c1nn(-c2ccc(Cl)cc2)cc1O	-22	0	3	x	x	x
COc1ccccc1NC(=O)Cn1ncc2c1-c1ccccc1OC2	-15	0	59*	98	1.1	21
CC1(C)CC(=O)C(N=Nc2ccc(F)cc2)=C(O)C1	x	1	-1	x	x	x
N/C(=N\OC(=O)Cc1ccccc1[N+](=O)[O-])c1ccccn1	-17	2	5	120	1.1	33
Clc1ccc(COn2c(-c3ccc(Cl)cc3)nc3ccccc32)cc1	-10	-1	7	92	0.93	x
Cc1nn(-c2ccc(Cl)c(Cl)c2)c(=O)c2ccccc12	-1	2	16	103	1.6	-15
Cc1cccc(NC(=O)c2ccc(C(=O)c3ccccc3)cc2)n1	x	x	5	x	x	x
CCCCNc1c(-c2cccc(-c3ccc(OC)cc3)c2)nc2ccc(C)cn12	x	x	21	x	x	x
